The subject of series [1] is Plasmodium falciparum. Briefly: Antiplasmodial activity against Plasmodium falciparum FcB1. It counts as functional, organism-based. The method, boiled down: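 P. falciparum FcB1 (chloroquine-resistant) was kept in continuous culture in human erythrocytes. Growth inhibition was read by [³H]hypoxanthine incorporation. IC50 was taken from the drug concentration–response curve and is the mean of three independent experiments.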

The test system of a further series is MRC5. In words: Cytotoxicity against MRC5 cells. It counts as cell-based, Homo sapiens. Particulars: for IC50: Homo sapiens, MRC5; call rule not given here. In a few lines:
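MRC5 cells were cultured for 5 days in the presence of drug, with viability read by colorimetric MTT. IC50 was taken from the concentration–response curve and is the mean of three independent experiments.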

The nature of series [2]: Selectivity index, ratio of IC50 for MRC5 cells to IC50 for Plasmodium falciparum FcB1. It counts as functional. In a few lines: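 Ratio of MRC5 IC50 to P. falciparum FcB1 IC50. MRC5 IC50 came from a 5-day drug exposure read by MTT. Parasite IC50 came from [³H]hypoxanthine incorporation in erythrocyte cultures. Both were taken from concentration–response curves as means of three independent experiments.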

Series [3] has as its system Plasmodium falciparum. Briefly: In vitro antiplasmodial activity against Plasmodium falciparum Thai.
Series [4] concerns Plasmodium falciparum. In words: Antiplasmodial activity against chloroquine-resistant Plasmodium falciparum K1. It counts as functional, organism-based. In a few lines:
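Parasites kept in continuous culture on human erythrocytes; growth measured by [3H]hypoxanthine incorporation. IC50 taken from the drug concentration–response curve, mean of three independent experiments.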

Series [5] has as its system Plasmodium yoelii. Briefly: Antiplasmodial activity as reduced parasitaemia against Plasmodium yoelii N67 infected Swiss mice (Mus musculus) at 50 mg/kg peroral dose. Format: functional. The settings on record: route oral. The method, boiled down: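 Peters 4-day suppressive test in mice infected with P. yoelii nigeriensis N67. Compound was given orally (0.5 ml) daily from day 0, at 10 or 50 mg/kg as per line. Groups had five mice, with a vehicle-only untreated group. Day-4 parasitemia was counted on Diff Quick-stained blood smears. % inhibition was calculated against untreated mice.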

Series [6] deals with Plasmodium yoelii. Briefly: Antiplasmodial activity as reduced parasitaemia against Plasmodium yoelii N67 infected Swiss mice (Mus musculus) at 10 mg/kg peroral dose. Particulars: route oral. It counts as functional. In a few lines:
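4-day suppressive test in P. yoelii nigeriensis N67-infected mice, five per group. Dosing oral, once daily from day 0, 0.5 ml/mouse. Untreated group received vehicle only. Parasitemia read on day 4 from Diff Quick-stained blood smears. Percent inhibition calculated against untreated mice. Deaths counted at day 14.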

The test system of series [7] is Plasmodium falciparum. In words: Antiplasmodial activity against Plasmodium falciparum D6. It counts as functional, organism-based.

Experimental findings from ChEMBL document CHEMBL1143810, “Synthesis and antimalarial evaluation of a series of piperazinyl flavones” (Bioorg Med Chem Lett, 2007) are described below.

SMILES strings stand for the structures.

Usually IC50 stands for the concentration at which inhibition is half-maximal. A low value points to inhibition by little substance. By inhibition in vivo is commonly meant the drop in the measured response relative to a control, in per cent. High values mean a strong effect, low ones a weak effect.

Regarding `CCOC(=O)COc1cc(-c2cc(=O)c3c(O)cc(OCC(=O)N4CCN(C)CC4)cc3o2)ccc1OC`, the IC50 in the series on Plasmodium falciparum [1] is 26 µM.
For `COc1ccc(-c2cc(=O)c3c(O)cc(OCC(=O)N4CCN(Cc5ccc(OC)c(OC)c5OC)CC4)cc3o2)cc1OC1CCCC1`, the values for the IC50 with MRC5 and with Plasmodium falciparum [1] were greater than 150 µM and 2.8 µM, respectively. For the same compound, the “Ratio IC50” value in series [2] was greater than 53.
For the compound `CCOC(=O)COc1cc(-c2cc(=O)c3c(O)cc(OCC(=O)N4CC[N+]([O-])(Cc5ccc(OC)c(OC)c5OC)CC4)cc3o2)ccc1OC`, the IC50 in the series on Plasmodium falciparum [1] stood at 19 µM.
The same measure, in the same setting: the result for `CCOC(=O)COc1cc(-c2cc(=O)c3c(O)cc(OCC(=O)N4CC[N+](C)(Cc5ccc(OC)c(OC)c5OC)CC4)cc3o2)ccc1OC` reads 41 µM.
For the compound `CCOC(=O)COc1cc(-c2cc(=O)c3c(O)cc(OCC(=O)N4CCN(Cc5ccc(O)c(OC)c5OC)CC4)cc3o2)ccc1OC`, the half-maximal inhibitory concentration (IC50) in the series with Plasmodium falciparum [3] was 1.2 µM; in the series on Plasmodium falciparum [4], 0.4 µM; in the series with MRC5, 10 µM; with Plasmodium falciparum [1], 0.6 µM. Besides, the “Ratio IC50” value in series [2] was found to be 16.7.
On to `CCN(CC)CCCC(C)Nc1ccnc2cc(Cl)ccc12` (stereo unspecified) [CHLOROQUINE], for which the result with MRC5 (human, mrc5) was Active.
Turning to `CCOC(=O)COc1cc(-c2cc(=O)c3c(O)cc(OCC(=O)N4CCN(Cc5ccc(OC)c(OC)c5OC)CC4)cc3o2)ccc1OC`, testing at 50 mg/kg in the series on Plasmodium yoelii [5] gave an inhibition in vivo of 43.1%. Also, the IC50 in the series on Plasmodium falciparum [3] is 13 µM; in the series with Plasmodium falciparum [4] it was 13 µM; in the series with MRC5, greater than 70 µM; in the series with Plasmodium falciparum [1], 1 µM; in the series on Plasmodium falciparum [7] it was 0.5 µM. Further, the “Ratio IC50” value in series [2] is listed as greater than 140. Further, testing at 10 mg/kg in the series with Plasmodium yoelii [6] gave an inhibition in vivo of 27.1%.
`CCOC(=O)COc1cc(-c2cc(=O)c3c(O)cc(OCC(=O)N4CCN(C(=O)OC(C)(C)C)CC4)cc3o2)ccc1OC`: the half-inhibitory concentration (IC50) worked out at 3.8 µM with MRC5 and 1.8 µM with Plasmodium falciparum [1]. In addition, in series [2], the “Ratio IC50” value is given as 2.1.
Turning to `CCOC(=O)COc1cc(-c2cc(=O)c3c(O)cc(OCC(=O)N4CCN(Cc5ccc(OC)c(OC)c5)CC4)cc3o2)ccc1OC`, in the series with Plasmodium falciparum [7], the IC50 was found to be 4.7 µM.
In the series with Plasmodium falciparum [7], `CCOC(=O)COc1cc(-c2cc(=O)c3c(O)cc(OCC(=O)N4CCN(Cc5ccccc5)CC4)cc3o2)ccc1OC` yielded a half-maximal inhibitory concentration (IC50) of 9.5 µM.
As to `COc1ccc(-c2cc(=O)c3c(O)cc(OCC(=O)N4CCN(Cc5ccc(OC)c(OC)c5OC)CC4)cc3o2)cc1OCC(=O)OC(C)(C)C`, the IC50 in the series on Plasmodium falciparum [3] was 1.5 µM; with Plasmodium falciparum [4], 1.4 µM; with MRC5, greater than 140 µM; in the series on Plasmodium falciparum [1], 1.7 µM. Further, the “Ratio IC50” value in series [2] is listed as greater than 82.
In the series on Plasmodium falciparum [7], `CCOC(=O)COc1cc(OCC(=O)N2CCN(Cc3ccc(OC)c(OC)c3OC)CC2)c2c(=O)cc(-c3ccc(OC)c(OCC(=O)OCC)c3)oc2c1` registered an IC50 of 5.4 µM. This lies in the single-digit micromolar range.
As to `COc1ccc(-c2cc(=O)c3c(O)cc(OCC(=O)N4CCN(Cc5ccc(OC)c(OC)c5OC)CC4)cc3o2)cc1OCC(=O)N1CCN(Cc2ccc(OC)c(OC)c2OC)CC1`, the IC50 with MRC5 came to 1 µM; in the series with Plasmodium falciparum [7], 0.18 µM.
As for `COc1ccc(-c2cc(=O)c3c(O)cc(OCC(=O)N4CCN(Cc5ccc(OC)c(OC)c5OC)CC4)cc3o2)cc1O`, it took 5.3 µM to reach half-maximal inhibition in the series with Plasmodium falciparum [7] (IC50).
`COc1ccc(CN2CCN(C(=O)COc3ccc4c(=O)cc(-c5ccccc5)oc4c3)CC2)c(OC)c1OC` showed an IC50 in the series on Plasmodium falciparum [1] of 13 µM.
Regarding `CCOC(=O)COc1cc(-c2cc(=O)c3c(O)cc(OCC(=O)N4CCN(Cc5ccc(OCc6ccccc6)c(OC)c5OC)CC4)cc3o2)ccc1OC`, the IC50 was determined as 10 µM in the series with MRC5 and 2.8 µM in the series on Plasmodium falciparum [1]. Moreover, the “Ratio IC50” value in series [2] is listed as 3.6.
`CCOC(=O)COc1cc(-c2cc(=O)c3c(O)cc(OCC(=O)N4CCN(Cc5ccc(Cl)cc5)CC4)cc3o2)ccc1OC`: the IC50 in the series on Plasmodium falciparum [7] was found to be 6 µM.
For the compound `COc1ccc(CN2CCN(C(=O)COc3ccc4c(=O)cc(-c5cc(C(C)(C)C)c(O)c(C(C)(C)C)c5)oc4c3)CC2)c(OC)c1OC`, in the series on Plasmodium yoelii [5], 50 mg/kg produced 38.5% inhibition in vivo. The half-maximal inhibitory concentration (IC50) is 0.9 µM in the series with Plasmodium falciparum [3], 0.4 µM in the series with Plasmodium falciparum [4], greater than 150 µM in the series with MRC5 and 1.2 µM in the series with Plasmodium falciparum [1]. The “Ratio IC50” value in series [2] is greater than 125. In the series with Plasmodium yoelii [6], this compound had an inhibition in vivo at 10 mg/kg of 24.1%.
`CCCCCCOc1cc(-c2cc(=O)c3c(O)cc(OCC(=O)N4CCN(Cc5ccc(OC)c(OC)c5OC)CC4)cc3o2)ccc1OC` came in with an IC50 in the series with Plasmodium falciparum [1] of 3.9 µM.
Regarding `CCOC(=O)COc1cc(-c2cc(=O)c3c(O)cc(OCCN4CCN(Cc5ccc(OC)c(OC)c5OC)CC4)cc3o2)ccc1OC`, the half-inhibitory concentration (IC50) with MRC5 was found to be 18 µM; in the series on Plasmodium falciparum [1] it was 4.3 µM. Moreover, the “Ratio IC50” value in series [2] was 4.2.
Turning to `CCOC(=O)COc1cc(-c2cc(=O)c3c(O)cc(OCC(=O)N4CCN(Cc5c(OC)cc(OC)cc5OC)CC4)cc3o2)ccc1OC`, the results for the half-inhibitory concentration (IC50) in the series with MRC5 and in the series with Plasmodium falciparum [1] were 9.5 µM and 1.9 µM, respectively. Moreover, the “Ratio IC50” value in series [2] is listed as 5.
In turn, `CCOC(=O)COc1cc(-c2cc(=O)c3c(O)cc(OCC(=O)N4CCN(Cc5ccc(OC)cc5)CC4)cc3o2)ccc1OC` came in with an IC50 in the series on Plasmodium falciparum [1] of 8.9 µM.
On the same count and under the same terms, with `COc1ccc(CN2CCN(C(=O)COc3cc(O)c4c(=O)cc(-c5ccccc5)oc4c3)CC2)c(OC)c1OC` the figure was 14 µM.
In turn, `CCOC(=O)COc1cc(-c2cc(=O)c3c(O)cc(OCC(=O)N4CCN(Cc5cccc(OC)c5OC)CC4)cc3o2)ccc1OC` showed a half-inhibitory concentration (IC50) in the series on Plasmodium falciparum [7] of 2.4 µM.
Take `CCOC(=O)COc1cc(-c2cc(=O)c3c(O)cc(OCC(=O)N4CCN(Cc5ccc(OC)cc5OC)CC4)cc3o2)ccc1OC`: the 50% inhibitory concentration (IC50) with MRC5 was 5.6 µM; in the series with Plasmodium falciparum [1], 1.7 µM. In addition, the “Ratio IC50” value in series [2] was 3.3.
Consider `CCOC(=O)COc1cc(O)c2c(=O)cc(-c3ccc(OC)c(OCC(=O)N4CCN(Cc5ccc(OC)c(OC)c5OC)CC4)c3)oc2c1`, for which the midpoint of inhibition in the series on Plasmodium falciparum [7], the IC50, lay at 6.2 µM. This lies in the single-digit micromolar range.
The same measure, in the same setting: the result for `CCOC(=O)COc1cc(-c2cc(=O)c3c(O)cc(OCC(=O)N4CCN(Cc5cc(OC)c(OC)c(OC)c5)CC4)cc3o2)ccc1OC` reads 4 µM.
